# Test results reported in ChEMBL document CHEMBL1139884, “Structure-based design, synthesis, and A-site rRNA cocrystal complexes of functionally novel aminoglycoside antibiotics: C2" ether analogues of paromomycin” (2007).
# Calls of active or inactive are those of the source. No cut-off for these calls is given here.
# Legend:
# Escherichia coli = assay: Antimicrobial activity against Escherichia coli ATCC 25922 after 20 to 24 hrs; type: functional
# Outline: (§1)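 Broth microdilution in duplicate; compound in 2.5% DMSO in water, overnight culture added to a final inoculum of about 10^2-10^3 CFU/well. Growth read as A595 after 20-24 h at 37°C, relative to a no-compound well. MIC reported as a range: complete inhibition at the higher concentration, viable cells at the lower. Ampicillin and tetracycline are the positive controls.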
# Staphylococcus aureus [1] = assay: Antimicrobial activity against Staphylococcus aureus ATCC 13709 after 20 to 24 hrs; type: functional; outline: as §1
# Mus musculus [2] = assay: Survival of Staphylococcus aureus Smith infected BALB/c mouse assessed as septicemia protection at 1.2 mg/kg, sc administered at 1 hr and 3 hrs postinfection after 2 weeks; type: functional, organism-based; design: dose 1.2 mg/kg
# Outline: (§2)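 Female Balb/c mice (16-18 g), acclimated one week, 10 per group. Infection IP with 0.5 mL of 10^6 S. aureus (mouse-passaged Smith strain) in 10% hog gastric mucin. Compound dissolved in water, given subcutaneously in 0.5 mL at 1 h and 3 h post-infection as serial 2-fold dilutions from 75 to 0.125 mg/kg. Amikacin and neomycin served as control groups. Moribund mice counted per group; observation over two weeks.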
# Mus musculus [3] = assay: Survival of Staphylococcus aureus Smith infected BALB/c mouse assessed as septicemia protection at 2.3 mg/kg, sc administered at 1 hr and 3 hrs postinfection after 2 weeks; type: functional, organism-based; design: dose 2.3 mg/kg; outline: as §2
# Mus musculus [4] = assay: Survival of Staphylococcus aureus Smith infected BALB/c mouse assessed as septicemia protection at 4.7 mg/kg, sc administered at 1 hr and 3 hrs postinfection after 2 weeks; type: functional, organism-based; design: dose 4.7 mg/kg; outline: as §2
# Mus musculus [5] = assay: Survival of Staphylococcus aureus Smith infected BALB/c mouse assessed as septicemia protection at 9.4 mg/kg, sc administered at 1 hr and 3 hrs postinfection after 2 weeks; type: functional, organism-based; design: dose 9.4 mg/kg; outline: as §2
# Mus musculus [6] = assay: Survival of Staphylococcus aureus Smith infected BALB/c mouse assessed as septicemia protection at 19 mg/kg, sc administered at 1 hr and 3 hrs postinfection after 2 weeks; type: functional, organism-based; design: dose 19 mg/kg; outline: as §2
# Mus musculus [7] = assay: Survival of Staphylococcus aureus Smith infected BALB/c mouse assessed as septicemia protection at 38 mg/kg, sc administered at 1 hr and 3 hrs postinfection after 2 weeks; type: functional, organism-based; design: dose 38 mg/kg; outline: as §2
# Mus musculus [8] = assay: Survival of Staphylococcus aureus Smith infected BALB/c mouse assessed as septicemia protection at 75 mg/kg, sc administered at 1 hr and 3 hrs postinfection after 2 weeks; type: functional, organism-based; design: dose 75 mg/kg; outline: as §2
# Staphylococcus aureus [9] = assay: Septicemia protection in Staphylococcus aureus Smith infected sc dosed BALB/c mouse after 2 weeks; type: functional; details: 336 h; outline: as §2
# Mus musculus [10] = assay: Survival of Staphylococcus aureus Smith infected BALB/c mouse assessed as septicemia protection at 0.50 mg/kg, sc administered at 1 hr and 3 hrs postinfection after 2 weeks; type: functional, organism-based; design: dose 0.5 mg/kg; outline: as §2
Compound,MIC (Escherichia coli) [µg/mL],MIC (Staphylococcus aureus [1]) [µg/mL],further results
NC[C@@H]1O[C@H](O[C@H]2[C@@H](OCCNCc3cccnc3)[C@H](O[C@@H]3[C@@H](O)[C@H](N)C[C@H](N)[C@H]3O[C@H]3O[C@H](CO)[C@@H](O)[C@H](O)[C@H]3N)O[C@@H]2CO)[C@H](N)[C@@H](O)[C@@H]1O,12,< 1.5,Activity (Mus musculus [2]): Active; Activity (Mus musculus [3]): Active; Activity (Mus musculus [4]): Active; Activity (Mus musculus [5]): Active; Activity (Mus musculus [6]): Active; Activity (Mus musculus [7]): Active; Activity (Mus musculus [8]): Active
NC[C@@H]1O[C@H](O[C@H]2[C@@H](OCCNC3C4CC5CC3CC(C4)C5O)[C@H](O[C@@H]3[C@@H](O)[C@H](N)C[C@H](N)[C@H]3O[C@H]3O[C@H](CO)[C@@H](O)[C@H](O)[C@H]3N)O[C@@H]2CO)[C@H](N)[C@@H](O)[C@@H]1O (stereo partly specified),20,1,–
NC[C@@H]1O[C@H](O[C@H]2[C@@H](OCCN(CCCc3ccccc3)CCc3ccccc3)[C@H](O[C@H]3C(O[C@H]4O[C@H](CO)[C@@H](O)[C@H](O)[C@H]4N)[C@@H](N)C[C@@H](N)[C@@H]3O)O[C@@H]2CO)[C@H](N)[C@@H](O)[C@@H]1O (stereo partly specified),10,0.6,–
COc1ccc(CCNCCO[C@H]2[C@H](O[C@@H]3[C@@H](O)[C@H](N)C[C@H](N)[C@H]3O[C@H]3O[C@H](CO)[C@@H](O)[C@H](O)[C@H]3N)O[C@H](CO)[C@H]2O[C@H]2O[C@@H](CN)[C@@H](O)[C@H](O)[C@H]2N)cc1,5,< 0.6,–
NC[C@@H]1O[C@H](O[C@H]2[C@@H](OCCNCc3ccc(N)nc3)[C@H](O[C@@H]3[C@@H](O)[C@H](N)C[C@H](N)[C@H]3O[C@H]3O[C@H](CO)[C@@H](O)[C@H](O)[C@H]3N)O[C@@H]2CO)[C@H](N)[C@@H](O)[C@@H]1O,3,0.3,–
NC[C@@H]1O[C@H](O[C@H]2[C@@H](OCCNC3CCCc4ccccc43)[C@H](O[C@@H]3[C@@H](O)[C@H](N)C[C@H](N)[C@H]3O[C@H]3O[C@H](CO)[C@@H](O)[C@H](O)[C@H]3N)O[C@@H]2CO)[C@H](N)[C@@H](O)[C@@H]1O (stereo partly specified),> 10,1.25,–

# More lines, main results first:
MIC (Escherichia coli) [µg/mL],MIC (Staphylococcus aureus [1]) [µg/mL],Compound,further results
3,0.3,NC[C@@H]1O[C@H](O[C@H]2[C@@H](OCCNCCc3ccccc3)[C@H](O[C@@H]3[C@@H](O)[C@H](N)C[C@H](N)[C@H]3O[C@H]3O[C@H](CO)[C@@H](O)[C@H](O)[C@H]3N)O[C@@H]2CO)[C@H](N)[C@@H](O)[C@@H]1O,ED90 (Staphylococcus aureus [9]): 0.25 mg/kg; Activity (Mus musculus [10]): Active; Activity (Mus musculus [2]): Active; Activity (Mus musculus [4]): Active; Activity (Mus musculus [6]): Active; Activity (Mus musculus [7]): Active
3,0.6,NC[C@@H]1O[C@H](O[C@H]2[C@@H](OCCNCCCc3ccccc3)[C@H](O[C@@H]3[C@@H](O)[C@H](N)C[C@H](N)[C@H]3O[C@H]3O[C@H](CO)[C@@H](O)[C@H](O)[C@H]3N)O[C@@H]2CO)[C@H](N)[C@@H](O)[C@@H]1O,–
6,6,NCCCNCCO[C@H]1[C@H](O[C@@H]2[C@@H](O)[C@H](N)C[C@H](N)[C@H]2O[C@H]2O[C@H](CO)[C@@H](O)[C@H](O)[C@H]2N)O[C@H](CO)[C@H]1O,–
10,0.6,CC(C)(C)CCNCCO[C@H]1[C@H](O[C@@H]2[C@@H](O)[C@H](N)C[C@H](N)[C@H]2O[C@H]2O[C@H](CO)[C@@H](O)[C@H](O)[C@H]2N)O[C@H](CO)[C@H]1O[C@H]1O[C@@H](CN)[C@@H](O)[C@H](O)[C@H]1N,–
12,< 1.5,NC[C@@H]1O[C@H](O[C@H]2[C@@H](OCCNCCc3cccnc3)[C@H](O[C@@H]3[C@@H](O)[C@H](N)C[C@H](N)[C@H]3O[C@H]3O[C@H](CO)[C@@H](O)[C@H](O)[C@H]3N)O[C@@H]2CO)[C@H](N)[C@@H](O)[C@@H]1O,–
12,6,CN(C)CCO[C@H]1[C@H](O[C@@H]2[C@@H](O)[C@H](N)C[C@H](N)[C@H]2O[C@H]2O[C@H](CO)[C@@H](O)[C@H](O)[C@H]2N)O[C@H](CO)[C@H]1O[C@H]1O[C@@H](CN)[C@@H](O)[C@H](O)[C@H]1N,–
> 10,5,NC[C@@H]1O[C@H](O[C@H]2[C@@H](OCCNCCC3CC4CCC3C4)[C@H](O[C@@H]3[C@@H](O)[C@H](N)C[C@H](N)[C@H]3O[C@H]3O[C@H](CO)[C@@H](O)[C@H](O)[C@H]3N)O[C@@H]2CO)[C@H](N)[C@@H](O)[C@@H]1O (stereo partly specified),–
6,0.6,NC[C@@H]1O[C@H](O[C@H]2[C@@H](OCCNCc3ccnc(N)c3)[C@H](O[C@@H]3[C@@H](O)[C@H](N)C[C@H](N)[C@H]3O[C@H]3O[C@H](CO)[C@@H](O)[C@H](O)[C@H]3N)O[C@@H]2CO)[C@H](N)[C@@H](O)[C@@H]1O,–
